ChEMBL document CHEMBL1157169, “A class of novel nitronyl nitroxide labeling basic and acidic amino acids: synthesis, application for preparing ESR optionally labeling peptides, and bioactivity investigations” (Bioorg Med Chem, 2008)

Tests used:
Aorta [1] = test: Nitric oxide radical scavenging activity in rat aortic strip assessed as inhibition of acetylcholine-induced vasorelaxation at 10 uM; type: functional, tissue-based
Rattus norvegicus [2] = test: Thrombolytic activity in Wistar rat assessed as reduction in thrombus weight at 2.5 umol/kg; type: functional
Procedure, shortened: (§1)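 Male Wistar rats (200–300 g) anesthetized with pentobarbital sodium (80.0 mg/kg, ip). A steel helix was left 15 min in 1.0 ml carotid artery blood, and the helix with thrombus was weighed. It was placed in a polyethylene tube filled with heparin sodium (50 IU/ml NS) inserted into the left jugular vein. Heparin was injected, then compound dissolved in NS. Read-out is reduction in thrombus weight.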

Aorta [3] = test: Nitric oxide radical scavenging activity in rat aortic strip assessed as inhibition of acetylcholine-induced vasorelaxation at 100 uM; type: functional, tissue-based
PC-12 [4] = test: Radical scavenging activity in rat PC12 cells assessed as inhibition of nitric oxide radical-induced cell damage by MTT assay; type: functional, cell-based
Procedure, shortened: (§2)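 PC12 cells grown in DMEM with 10% heat-inactivated horse serum, 5% FBS and 1.0 mM pyruvate at 37 °C, 5% CO2. Seeded at 20,000 cells/well on poly-L-lysine and attached 24 h. Pretreated 1 h with 12.5–200 µM compound. Damage induced by SNP 2 mM for 2 h (NO), H2O2 1 mM for 1 h, or H2O2 1 mM/Fe(II) 30 µM for 1 h (·OH). Media replaced, cells incubated 14 h, survival measured by MTT.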

Oryctolagus cuniculus [5] = species on record: Oryctolagus cuniculus; test: Thrombolytic activity against rabbit fibrinogen assessed as fibrinogen lysis area at 2.2 uM
Procedure, shortened: (§3)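 Equal volumes of 0.3% rabbit fibrinogen and 0.95% agarose in 50 mM sodium barbiturate buffer (pH 7.8), coagulated with thrombin (100 IU/mL). After 30 min at 4 °C, 5 mm wells were punched and 30 µl of sample in NS added per well. Plates incubated and lysis area measured in mm². ANOVA.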

Oryctolagus cuniculus [6] = species on record: Oryctolagus cuniculus; test: Thrombolytic activity against rabbit fibrinogen assessed as fibrinogen lysis area at 4.5 uM; procedure, shortened: as §3
PC-12 [7] = test: Radical scavenging activity in rat PC12 cells assessed as inhibition of hydroxyl radical-induced cell damage by MTT assay; type: functional, cell-based; procedure, shortened: as §2
Oryctolagus cuniculus [8] = species on record: Oryctolagus cuniculus; test: Thrombolytic activity against rabbit fibrinogen assessed as fibrinogen lysis area at 1.1 uM; procedure, shortened: as §3
Rattus norvegicus [9] = test: Thrombolytic activity in Wistar rat assessed as reduction in thrombus weight at 10 umol/kg; type: functional; procedure, shortened: as §1
Plasma [10] = test: Thrombolytic activity in rabbit plasma assessed as euglobulin clot lysis time at 2.2 uM; type: functional, Oryctolagus cuniculus
Procedure, shortened: (§4)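 Rabbit plasma diluted 1:20 in water and precipitated at pH 5.7 with 0.25% acetic acid for 30 min at 4 °C. Centrifuged at 2000g for 15 min. […] Sample added and time to clot lysis recorded.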

Rattus norvegicus [11] = test: Thrombolytic activity in Wistar rat assessed as reduction in thrombus weight at 5 umol/kg; type: functional; procedure, shortened: as §1
Plasma [12] = test: Thrombolytic activity in rabbit plasma assessed as euglobulin clot lysis time at 4.5 uM; type: functional, Oryctolagus cuniculus; procedure, shortened: as §4
Plasma [13] = test: Thrombolytic activity in rabbit plasma assessed as euglobulin clot lysis time at 1.1 uM; type: functional, Oryctolagus cuniculus; procedure, shortened: as §4
Aorta [14] = test: Nitric oxide radical scavenging activity in rat aortic strip assessed as inhibition of acetylcholine-induced vasorelaxation at 1 uM; type: functional, tissue-based
PC-12 [15] = test: Radical scavenging activity in rat PC12 cells assessed as inhibition of hydrogen peroxide radical-induced cell damage by MTT assay; type: functional, cell-based; procedure, shortened: as §2
Rattus norvegicus [16] = test: Antithrombotic activity in Wistar rat assessed as dry thrombus weight at 20 mg/kg; type: functional
Procedure, shortened: (§5)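 Male Wistar rats (250–300 g) anesthetized with pentobarbital sodium (80.0 mg/kg, ip). The right carotid artery and left jugular vein were cannulated via a polyethylene tube containing a thread, filled with NS or compound dissolved in NS (vehicle NS). Blood shunted 15 min. The thread was weighed wet, then after 2 weeks in a desiccator weighed dry. n = 10, ANOVA.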

Rattus norvegicus [17] = test: Antithrombotic activity in Wistar rat assessed as wet thrombus weight at 20 mg/kg; type: functional; procedure, shortened: as §5
Rattus norvegicus [18] = test: Antithrombotic activity in Wistar rat assessed as dry thrombus weight at 5 umol/kg
[19] = Aqueous stability assessed as decomposition time at pH 7.4; type: physicochemical; details: buffer
Procedure, shortened: (§6)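 Each sample dissolved in aqueous solution at pH 2.0, 7.4 or 11.5 (final 10^-2 mM) and held at room temperature for up to 200 h. Decomposition followed by TLC (CHCl3/CH3OH, 20:1). Value is the time at which decomposition appeared.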

Blood [20] = test: Inhibition of 10 uM platelet activating factor-induced platelet aggregation in rabbit blood; type: functional, Oryctolagus cuniculus
Procedure, shortened: (§7)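 Platelet-rich plasma made by centrifuging normal rabbit blood anticoagulated with sodium citrate (3.8% final). Platelets adjusted to 2×10^5/µl with autologous plasma. Aggregation induced by PAF or ADP (final 10^-5–10^-7 M) and read by turbidimetry in an aggregometer. Maximal aggregation rate (Am%) taken as peak height of the curve.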

Blood [21] = test: Inhibition of 0.1 uM adenosine diphosphate-induced platelet aggregation in rabbit blood; type: functional, Oryctolagus cuniculus; procedure, shortened: as §7
Blood [22] = test: Inhibition of 1 uM platelet activating factor-induced platelet aggregation in rabbit blood; type: functional, Oryctolagus cuniculus; procedure, shortened: as §7
Blood [23] = test: Inhibition of 0.1 uM platelet activating factor-induced platelet aggregation in rabbit blood; type: functional, Oryctolagus cuniculus; procedure, shortened: as §7
Rattus norvegicus [24] = test: Antithrombotic activity in Wistar rat assessed as wet thrombus weight at 5 umol/kg; type: functional; procedure, shortened: as §5
[25] = Aqueous stability assessed as decomposition time at pH 11.5; type: physicochemical; details: buffer; procedure, shortened: as §6
Blood [26] = test: Inhibition of 10 uM adenosine diphosphate-induced platelet aggregation in rabbit blood; type: functional, Oryctolagus cuniculus; procedure, shortened: as §7
[27] = Aqueous stability assessed as decomposition time at pH 2.0; type: physicochemical; details: buffer; procedure, shortened: as §6
Blood [28] = test: Inhibition of 1 uM adenosine diphosphate-induced platelet aggregation in rabbit blood; type: functional, Oryctolagus cuniculus; procedure, shortened: as §7

Compound C[C@H](NC(=O)[C@@H]1CCCN1)C(=O)N[C@@H](CCCCNC(=O)COc1ccc(C2=[N+]([O-])C(C)(C)C(C)(C)N2O)cc1)C(=O)O has an inhibition (Aorta [1]) of 73.9%, an Activity (Rattus norvegicus [2]) of 11.06 mg and an inhibition (Aorta [3]) of 99.1%. It also gave an EC50 (PC-12 [4]) of 89 µM, an Activity (Oryctolagus cuniculus [5]) of 216 mm2 and an Activity (Oryctolagus cuniculus [6]) of 234 mm2. For the same compound, the EC50 (PC-12 [7]) was 99 µM, the Activity (Oryctolagus cuniculus [8]) was 197 mm2 and the Activity (Rattus norvegicus [9]) was 24.2 mg. For the same compound, the Time (Plasma [10]) was 128.8 min, the Activity (Rattus norvegicus [11]) was 15.38 mg and the Time (Plasma [12]) was 102.95 min. For the same compound, the Time (Plasma [13]) was 149 min, the inhibition (Aorta [14]) was 26.6% and the EC50 (PC-12 [15]) was 28.8 µM.
Compound CC(=O)Oc1ccccc1C(=O)O [ASPIRIN] has an Activity (Rattus norvegicus [16]) of 4.04 mg and an Activity (Rattus norvegicus [17]) of 24.16 mg.
CC1(C)N(O)C(c2ccc(OCC(=O)O)cc2)=[N+]([O-])C1(C)C showed a dry thrombus weight (Rattus norvegicus [18]) of 6.67 mg, a Time [19] of over 200 h and an inhibition (Aorta [1]) of 72.4%. The “inhibition (INH)” value (Blood [20]) was 53.8%, the “inhibition (INH)” value (Blood [21]) was 49.33% and the inhibition (Aorta [3]) was 99%. The “inhibition (INH)” value (Blood [22]) was 51.4%, the EC50 (PC-12 [4]) was 92.3 µM and the “inhibition (INH)” value (Blood [23]) was 52.45%. For the same compound, the Activity (Rattus norvegicus [24]) was 38.76 mg, the Time [25] was over 200 h and the Activity (Oryctolagus cuniculus [6]) was 26.6 mm2. The “inhibition (INH)” value (Blood [26]) was 51.98%, the Time [27] was over 200 h and the Activity (Rattus norvegicus [9]) was 12.11 mg. For the same compound, the Time (Plasma [12]) was 223.11 min, the “inhibition (INH)” value (Blood [28]) was 50.65% and the inhibition (Aorta [14]) was 25.3%. For the same compound, the EC50 (PC-12 [15]) was 31.6 µM.
